Source: PubChem BioAssay (Broad Institute)
Shown are actives, neighbours in structure and some others; about 0.92% of the full set was active somewhere.
FN deposit inh: inhibitors of fibronectin matrix deposition, primary screen, AH1F cells, Alexa488-fibronectin fluorescence, plate reader | AH1F fibroblasts, overnight | inhibition, % at 12.6 µM | hit rate 0.086% among 350,000 | AID 743247, 2014;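 active = mean inhibition across replicates of 30% or more, regardless of how many single replicates reach that level; inconclusive = mean under 30% yet at least half of replicates reach 30%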
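Material: AH1F fibroblast monolayer depositing Alexa488-labelled fibronectin into matrix | Input: 10000 AH1F cells/well | Medium: DMEM plus 2% serum, read in PBS | Reagent: Alexa488-fibronectin, 24 nM final in well | Compound dosing: One dose per compound, pinned | Schedule: 1 h adhesion, overnight exposure | Measured by: Fluorescence at 485 nm excitation, 525 nm emission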
RAD54 inh: inhibitors of human RAD54 branch migration, primary screen, biochemical, fluorescence, single point | hit rate 0.14% among 360,000 | AID 602329, 2012 | RAD54 Holliday junction branch migration, FAM/BHQ fluorescence | DNA repair and recombination protein RAD54-like (Homo sapiens), Q92698 | inhibition, % at 10.4 µM;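 active = mean normalized replicate activity at least 40 and at least half of replicates scoring 40 or more; inconclusive = only one of the two criteria met; inactive = mean below 40 and under half of replicates reaching 40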;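 note: inhibitors cause a drop in the FAM fluorescence signal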
Target sequence (Q92698 whole entry, looked up): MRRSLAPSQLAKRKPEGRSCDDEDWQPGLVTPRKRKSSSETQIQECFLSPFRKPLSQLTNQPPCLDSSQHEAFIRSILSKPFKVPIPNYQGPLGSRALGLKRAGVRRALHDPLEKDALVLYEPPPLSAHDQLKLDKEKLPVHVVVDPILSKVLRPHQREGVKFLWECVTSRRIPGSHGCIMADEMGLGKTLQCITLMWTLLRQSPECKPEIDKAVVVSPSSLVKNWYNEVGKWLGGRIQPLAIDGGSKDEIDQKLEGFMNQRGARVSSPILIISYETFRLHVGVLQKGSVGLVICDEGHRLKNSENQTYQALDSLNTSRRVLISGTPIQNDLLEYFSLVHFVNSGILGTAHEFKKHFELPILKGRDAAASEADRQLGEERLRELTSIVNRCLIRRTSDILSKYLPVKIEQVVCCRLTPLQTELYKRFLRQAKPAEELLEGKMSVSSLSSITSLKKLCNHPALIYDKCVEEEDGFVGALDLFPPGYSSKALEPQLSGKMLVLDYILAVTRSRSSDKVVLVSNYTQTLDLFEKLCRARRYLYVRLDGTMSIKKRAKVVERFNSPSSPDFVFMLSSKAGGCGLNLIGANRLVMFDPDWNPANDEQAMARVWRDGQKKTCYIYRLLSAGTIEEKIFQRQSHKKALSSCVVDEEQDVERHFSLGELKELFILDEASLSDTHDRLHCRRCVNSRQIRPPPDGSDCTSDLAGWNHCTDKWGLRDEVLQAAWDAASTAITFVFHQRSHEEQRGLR
Glyco luc inh: increase of ERlucT glycosylation luciferase signal, primary screen, N-linked glycosylation inhibitor project, D54 ERlucT cells, luminescence, set 2 | reporter increase, % at 12.5 µM | hit rate 0.23% among 360,000 | AID 588692, 2011 | D54 ERlucT glycosylation luciferase reporter, 24 h; percent of 100 nM tunicamycin response;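 active = mean luciferase reporter signal, scaled so untreated is 0 and the glycosylation-blocking control 100, at or above a set limit in every replicate; inconclusive = mean reaches the limit but not every replicate does; inactive = mean below the limit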;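 note: luciferase carries N-glycosylation sites so blocking glycosylation raises the light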
AF4-AF9 inh: inhibitors of AF4 peptide binding to AF9, primary screen, biochemical, AlphaScreen, biotin-AF4 peptide, FLAG-AF9, single point | inhibition, % at 10 µM | hit rate 0.47% among 350,000;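 active = every replicate reaching a set inhibition limit, whatever the replicate mean, cut at about 25% in these data; inconclusive = mean inhibition reaches that limit but some replicates miss it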
RAD52 inh: RAD52 DNA annealing inhibitors, primary screen, biochemical, FRET, single point, set 2 | hit rate 0.46% among 360,000 | AID 651710, 2012 | DNA repair protein RAD52 homolog (Homo sapiens), P43351 | recombinant RAD52 DNA annealing, FRET fluorescence | inhibition, % at 18.7 µM;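 active = every replicate showing at least 50% inhibition; inconclusive = mean inhibition at least 50% but not in every replicate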
DNA binding: DNA binding of candidate compounds, dose response, artefact control for RAD54 inhibitor project, biochemical, fluorescence polarization, cherry-pick | shares compounds with RAD54 inh | Acridine orange-DNA displacement, 20 min | AC50, µM (doses to about 35 µM) | hit rate 8% among 460 | AID 651673, 2012;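 active = signal drop giving an AC50 within twice the top valid tested concentration of each sample, actives reach about 35 µM in these data; inactive = activity opposite to expected, plus the rest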;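 note: polarization loss reports compound binding to salmon sperm DNA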
Alpha interfer: AlphaScreen signal interference counter-screen, dose response, artefact control, biochemical, cherry-picked samples, luminescence. AC50, µM (top dose mostly 12 µM). AID 720494, 2013. shares compounds with AF4-AF9 inh. hit rate 45% among 530; cut-off not given, nearly all actives have AC50 up to about 14 µM
RAD52 DNA ctr: DNA-binding compounds via dye displacement, dose response, artefact control for RAD52 inhibitor project, biochemical, fluorescence polarization, cherry-pick; shares compounds with RAD52 inh; Salmon sperm DNA/acridine orange FP displacement; AC50, µM; hit rate 8% among 1,000; AID 652128, 2013;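 active = fitted half-maximal concentration for signal loss at or below twice the highest dose tested, in every separate run, actives reach about 64 µM in these data; inconclusive = runs disagree, or flat partial signal loss, or poor fit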
Large screens that a line does not name were inactive (follow-up assays come after a bar, where shown).

COc1ccc(-c2oc3ccccc3c(=O)c2OC(C)=O)cc1	AF4-AF9 inh 55 | Alpha interfer 7.3µM
COC(=O)c1ccc2nc(C)cc(Nc3ccc(N(C)C)cc3)c2c1	AF4-AF9 inh 31.5 | Alpha interfer inactive
Cc1cccc(NC(=O)Nc2ccc3c(c2)C(=O)N(C)[C@@H]2CC[C@H](CC(=O)O)O[C@@H]2CO3)c1	none (no result: Glyco luc inh)
CC(=O)c1cccc2c(O)c(C3=Nc4ccccc4C3=O)[nH]c12	AF4-AF9 inh 40 (no result: RAD52 inh) | Alpha interfer 3.5µM
COc1cc(CNCCc2c[nH]c3ccccc23)ccc1OCc1ccccc1F	none (no result: FN deposit inh)
C[C@@H]1CN([C@H](C)CO)C(=O)c2cccc(NS(=O)(=O)c3cn(C)cn3)c2O[C@@H]1CN(C)C(=O)Nc1ccccc1	none (no result: FN deposit inh, Glyco luc inh)
O=C(Cc1ccccc1)N1C[C@H]2[C@@H](c3ccccc31)[C@@H](CO)N2C(=O)Nc1ccc(F)cc1	none (no result: FN deposit inh, Glyco luc inh)
CN(C)c1ccc(NC2=C(Cl)C(=O)c3ccccc3C2=O)cc1	AF4-AF9 inh 64 | Alpha interfer 1.9µM
C[C@@H](NC(=O)N(C)C[C@H]1OCc2ccccc2-c2c(n(C)c3ccccc23)C(=O)N([C@@H](C)CO)C[C@@H]1C)c1ccccc1	none (no result: Glyco luc inh)
COc1ccc(/C=N/N2CCN(c3ccccc3OC)CC2)cc1Br	AF4-AF9 inh 27.1 | Alpha interfer inactive
CCN(CC)CCNc1nc(SC)nc2sc3c(c12)CCN(C)C3	RAD54 inh 53, RAD52 inh 56 | DNA binding inactive | RAD52 DNA ctr inactive
COc1cc2ccccc2cc1C(=O)N(CCN(C)C)c1nc2c(OC)ccc(OC)c2s1	RAD54 inh 60, AF4-AF9 inh 50, RAD52 inh 94 | DNA binding inactive | RAD52 DNA ctr inactive
O=[N+]([O-])c1cc(CN2CCCC2)ccc1Sc1ccc(Cl)cc1	AF4-AF9 inh 34.3 (no result: RAD54 inh) | Alpha interfer inactive
CO[C@@H]1CC[C@@H]2CCOc3c(C#N)cccc3C(=O)N(C)C[C@@H](c3ccccc3)CC(=O)N(C)C[C@@H]1O2	none (no result: Glyco luc inh)
COc1ccc2c3c(n(C)c2c1)[C@@H](CO)N(C(=O)C1CCC1)CC31CN(C(=O)Nc2cccc(F)c2)C1	none (no result: FN deposit inh, RAD54 inh, Glyco luc inh)
c1ccc(Nc2ccccc2)cc1	none
CO[C@@H]1CN(C)C(=O)c2cc(NC(=O)C3CC3)ccc2OC[C@@H](C)N(C(=O)CN(C)C)C[C@@H]1C	none (no result: Glyco luc inh)
COc1ccc(OC)c2sc(N(CCN(C)C)C(=O)c3ccc4ccccc4c3)nc12	RAD54 inh 69, AF4-AF9 inh 28, RAD52 inh 93 | DNA binding inactive | RAD52 DNA ctr inactive
CO[C@H]1CN(C)C(=O)c2ccc(NC(=O)Nc3cccc(Cl)c3)cc2OC[C@@H](C)NC[C@@H]1C	none (no result: Glyco luc inh)
O=C(NCCO)c1cc2c([nH]c3ccccc32)c(-c2ccccc2)n1	none (no result: FN deposit inh)
COc1ccccc1N1CCN(/N=C/C=C\c2ccccc2[N+](=O)[O-])CC1	AF4-AF9 inh 51.0 (no result: RAD54 inh) | Alpha interfer inactive
COc1ccc(CN(C)C[C@@H]2Oc3ccc(NC(=O)NC4CCCCC4)cc3CC(=O)N([C@H](C)CO)C[C@@H]2C)cc1	none (no result: FN deposit inh, Glyco luc inh)
Clc1ccc(CN2CCCCCC2)cc1	none
COc1ccc(C#Cc2cnc3c(c2)C(=O)N([C@H](C)CO)C[C@H](C)[C@H](CN(C)S(=O)(=O)c2cccs2)O3)cc1OC	none (no result: Glyco luc inh)
COc1ccccc1N1CCN(/N=C/c2cccc(Cl)c2)CC1	AF4-AF9 inh 26.7 | Alpha interfer inactive
C[C@@H]1CN([C@@H](C)CO)C(=O)Cc2cc(N(C)C)ccc2O[C@H]1CN(C)Cc1ccncc1	none (no result: Glyco luc inh)
Cc1ccn2c(Nc3ccc4c(c3)OCO4)c(-c3ccccn3)nc2c1	AF4-AF9 inh 32 | Alpha interfer 9.3µM
O=C(C[C@@H]1CC[C@H]2[C@@H](COC[C@@H](O)CN2Cc2ccncc2)O1)NCc1ccncc1	none (no result: Glyco luc inh)
COc1ccc(C2CC(=O)Oc3c(C(CCN4CCCC(C)C4)c4ccc(N(C)C)cc4)c(OC)cc(OC)c32)cc1 (centres undefined)	AF4-AF9 inh 44 | Alpha interfer 1.8µM
Oc1cccc(C(Nc2nccs2)c2ccc3cccnc3c2O)c1 (centres undefined)	AF4-AF9 inh 48.6 (no result: RAD54 inh) | Alpha interfer 3.33µM
COc1cc(C2CC(=O)Oc3c(C(CCN4CCOCC4)c4ccc(N(C)C)cc4)c(OC)cc(OC)c32)cc(OC)c1OC (centres undefined)	AF4-AF9 inh 40 | Alpha interfer 11µM
Cc1ccccc1/C=N/Nc1nc2ccccc2[nH]1	none (no result: RAD54 inh)
O=C(CNCc1cccs1)Nc1ccc(N2CCCCCC2)cc1	AF4-AF9 inh 42 (no result: RAD54 inh) | Alpha interfer 13µM
c1ccc2c(c1)nc(Nc1ccc(N3CCCCC3)cc1)c1nncn12	AF4-AF9 inh 36 (no result: RAD54 inh) | Alpha interfer inactive
Cc1ccc(NC(=O)c2ccc([N+](=O)[O-])o2)c(C)c1	none (no result: FN deposit inh)
Cc1nn(-c2ccc(Cl)cc2)c(Cl)c1/C=C(\C#N)C(N)=O	none
O=[N+]([O-])c1ccc(N=Nc2c(Cl)cc(O)cc2Cl)cc1	AF4-AF9 inh 51.6 | Alpha interfer 14.1µM
COc1ccc(N2CCN(CCCNC(=O)C(=O)c3c(C)n(C)c4ccccc34)CC2)cc1	AF4-AF9 inh 37.0 | Alpha interfer inactive
CCCC(=O)NC(c1ccc(OC)cc1)c1ccc2cccnc2c1O (centres undefined)	AF4-AF9 inh 29 (no result: RAD54 inh) | Alpha interfer 2.6µM
Cc1ccc(-c2cc(NC=O)c3ncc(-c4cccc(C(=O)N(C)C)c4)n3c2)cc1	none
O=[N+]([O-])c1cc(/C=N/Nc2nc3ccccc3[nH]2)c(O)cc1O	AF4-AF9 inh 41.2 (no result: RAD54 inh, Glyco luc inh) | Alpha interfer 1.55µM
C[C@H]1CN([C@@H](C)CO)C(=O)c2cc(N(C)C)ccc2O[C@@H]1CN(C)Cc1ccc(Cl)c(Cl)c1	AF4-AF9 inh 29 (no result: Glyco luc inh) | Alpha interfer inactive
COc1cc(O)c(C(CCN2CCCC2)c2ccc3c(c2)OCO3)c(OC)c1 (centres undefined)	none
